What was measured:
[1] = test system: Plasmodium falciparum; assay: Antimalarial activity against chloroquine-sensitive Plasmodium falciparum 3D7 infected in human erythrocytes assessed as [3H]hypoxanthine incorporation after 24 hrs by liquid scintillation and luminescence counting; assay type: functional, organism-based
How it was run: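 3D7 P. falciparum kept in human erythrocytes in RPMI-1640 with 25 mM HEPES, 32 mM NaHCO3, 10% human serum, under 3% O2/4% CO2/93% N2. Assay at 2% parasitemia, 0.5% haematocrit, triplicate, 37 °C. 0.5 µCi [3H]-hypoxanthine added after 24 h, then 24 h more (48 h total). Harvested and scintillation counted. IC50 by probit interpolation of log dose–response versus control wells.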

[2] = test system: HL-60; assay: Antitumor activity against human HL60 cells after 72 hrs by MTT assay; assay type: functional, cell-based; conditions: HL-60, 72 h
How it was run: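 HL-60 cells in RPMI-1640 with 10% FBS and 1% L-glutamine, passages 5–15, viability >95%. 2.5 × 10^4 cells/well exposed to 0.01–100 µM for 72 h, DMSO final <0.5% v/v. MTT added for 4 h at 37 °C, then SDS/DMF lysis for 4 h. A570, reference 590 nm, as % of vehicle. Quadruplicate, ≥3 experiments. IC50 from individual curves.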

Row | Compound | IC50 [1] | IC50 [2]
1 | C[C@H]1[C@@H](CCNCCCCN(CCCNC(=O)OC(C)(C)C)C(=O)OC(C)(C)C)O[C@@H]2O[C@@]3(C)CC[C@H]4[C@H](C)CC[C@@H]1[C@@]24OO3 | 0.21 nM | 11.6 µM
2 | C[C@H]1[C@@H](CC(=O)NCCCNCCCCN)O[C@@H]2O[C@@]3(C)CC[C@H]4[C@H](C)CC[C@@H]1[C@@]24OO3 | 81 nM | 47.7 µM
3 | C[C@H]1[C@@H](CC(=O)N(CCCN)CCCCN)O[C@@H]2O[C@@]3(C)CC[C@H]4[C@H](C)CC[C@@H]1[C@@]24OO3 | 108 nM | > 100 µM
4 | C[C@H]1[C@@H](CC(=O)NCCCCN(CCCNC(=O)OC(C)(C)C)C(=O)OC(C)(C)C)O[C@@H]2O[C@@]3(C)CC[C@H]4[C@H](C)CC[C@@H]1[C@@]24OO3 | 2.6 nM | 22 µM
5 | C[C@H]1[C@@H](CCN(CCCCNC(=O)OC(C)(C)C)CCCNC(=O)OC(C)(C)C)O[C@@H]2O[C@@]3(C)CC[C@H]4[C@H](C)CC[C@@H]1[C@@]24OO3 | > 100 nM | > 100 µM
6 | C[C@H]1[C@@H](CC(=O)NCCCN(CCCCNC(=O)OC(C)(C)C)C(=O)OC(C)(C)C)O[C@@H]2O[C@@]3(C)CC[C@H]4[C@H](C)CC[C@@H]1[C@@]24OO3 | 4.3 nM | 31.2 µM
7 | C[C@H]1[C@@H](CC(=O)NCCCCNCCCN)O[C@@H]2O[C@@]3(C)CC[C@H]4[C@H](C)CC[C@@H]1[C@@]24OO3 | 727 nM | 35.2 µM
8 | C[C@H]1[C@@H](CCN(CCCN)CCCCN)O[C@@H]2O[C@@]3(C)CC[C@H]4[C@H](C)CC[C@@H]1[C@@]24OO3 | 15.2 nM | > 100 µM
9 | C[C@H]1[C@@H](CC(=O)N(CCCCNC(=O)OC(C)(C)C)CCCNC(=O)OC(C)(C)C)O[C@@H]2O[C@@]3(C)CC[C@H]4[C@H](C)CC[C@@H]1[C@@]24OO3 | 4.8 nM | > 100 µM
10 | C[C@H]1[C@@H](CCNCCCNCCCCN)O[C@@H]2O[C@@]3(C)CC[C@H]4[C@H](C)CC[C@@H]1[C@@]24OO3 | 350 nM | 29.2 µM
11 | C[C@@H]1CC[C@H]2[C@@H](C)C(=O)O[C@@H]3O[C@@]4(C)CC[C@@H]1[C@]32OO4 [ARTEMISININ] | 9.2 nM | 
12 | C[C@H]1[C@@H](CCNCCCCNCCCN)O[C@@H]2O[C@@]3(C)CC[C@H]4[C@H](C)CC[C@@H]1[C@@]24OO3 | 259 nM | 17.8 µM
13 | C[C@H]1[C@@H](CCNCCCN(CCCCNC(=O)OC(C)(C)C)C(=O)OC(C)(C)C)O[C@@H]2O[C@@]3(C)CC[C@H]4[C@H](C)CC[C@@H]1[C@@]24OO3 | 0.76 nM | 16.6 µM
